# Results from different studies.
# Lines come from different studies, so protocols differ.
# JAK2 JH1: Tyrosine-protein kinase JAK2, JH1 (JAK2, Homo sapiens, UniProt O60674)
# JAK2: Tyrosine-protein kinase JAK2 (JAK2, Homo sapiens, UniProt O60674)
SMILES,target,observed,action,method,tested at,measurement,value
C[C@H]1CC[C@H](n2c3cnccc3c3cnc(Nc4ccc5c(n4)CCN(C(=O)CO)C5)nc32)CC1,JAK2 JH1,cell-free assay,,competition with immobilised ligand,1 µM,remaining binding,50%
N#Cc1ccc(NC(=O)Nc2ccccc2)cc1,JAK2 JH1,cell-free assay,,competition with immobilised ligand,25 µM,remaining binding,86%
COc1ccc2oc(-c3ccc4nc(N)oc4c3)c/c(=N\c3ccccc3NC(=O)CCN)c2c1,JAK2,binding,,,1 µM,remaining binding,96%
CC(C)S(=O)(=O)c1ccc2nccc(Nc3ccc4sc(C5CCCC5)nc4c3)c2c1,JAK2,enzyme activity,inhibitor,,1 µM,activity vs control,98%
C1=C/COCc2cc(ccc2OCCN2CCCC2)Nc2nccc(n2)-c2cccc(c2)COC/1,JAK2 JH1,cell-free assay,,,0.1 µM,remaining signal,6.8%
CO[C@@H]1[C@H](N(C)C(=O)c2ccccc2)C[C@H]2O[C@]1(C)n1c3ccccc3c3c4c(c5c6ccccc6n2c5c31)C(=O)NC4,JAK2 JH1,enzyme activity,inhibitor,,1 µM,inhibition,100%
CN1CCN(C(=O)c2ccc(NC(=O)Nc3ccc(N(C)c4ccnc(Nc5ccc(CS(C)(=O)=O)cc5)n4)cc3)cc2)CC1,JAK2 JH1,cell-free assay,,competition with immobilised ligand,1 µM,remaining binding,4.7%
C#Cc1cc(-c2cc(Nc3nc(N[C@@H](C)c4ccc(F)cn4)ncc3Cl)n[nH]2)ccc1C=O,JAK2,enzyme activity,inhibitor,,0.2 µM,inhibition,99.7%
C=CC(=O)N1CCC([C@@H]2CCNc3c(C(N)=O)c(-c4ccc(Oc5ccccc5)cc4)nn32)CC1,JAK2 JH1,enzyme activity,inhibitor,,1 µM,inhibition,12%
CCCCC(=O)Nc1ccc(-c2ccc3ncn(CCC)c(=O)c3c2)cn1,JAK2 JH1,binding,,competition with immobilised ligand,0.5 µM,remaining binding,100%
